Test results reported in paper PMC8210293 (Experimental and Therapeutic Medicine, 2021).

How the values were obtained:
Type in all cases: in vitro ADME
recombinant human UGT1A1 = molecular target: T1, recombinant human UGT1A1 (Homo sapiens, UniProt P22309); assay: Inhibition of recombinant UGT1A1-catalyzed 4-MU glucuronidation
T1 sequence (P22309 26-533): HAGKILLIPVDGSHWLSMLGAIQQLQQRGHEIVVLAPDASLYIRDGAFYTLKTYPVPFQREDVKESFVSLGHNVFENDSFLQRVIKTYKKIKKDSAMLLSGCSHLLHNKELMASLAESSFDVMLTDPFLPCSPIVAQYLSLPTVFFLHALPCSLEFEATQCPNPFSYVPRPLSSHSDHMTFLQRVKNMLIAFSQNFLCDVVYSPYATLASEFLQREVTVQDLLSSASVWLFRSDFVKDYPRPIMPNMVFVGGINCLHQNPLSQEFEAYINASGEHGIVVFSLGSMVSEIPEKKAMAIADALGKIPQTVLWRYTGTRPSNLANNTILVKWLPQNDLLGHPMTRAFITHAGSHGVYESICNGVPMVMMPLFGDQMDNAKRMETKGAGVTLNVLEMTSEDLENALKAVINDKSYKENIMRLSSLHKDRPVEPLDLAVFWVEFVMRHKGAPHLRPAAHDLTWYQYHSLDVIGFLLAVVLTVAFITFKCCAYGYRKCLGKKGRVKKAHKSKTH
Summary of the method: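 Recombinant human UGT1A1 from baculovirus-infected insect cells (0.125 mg/ml), 30 µM 4-MU, 5 mM UDPGA, 5 mM MgCl2, 50 mM Tris-HCl pH 7.4, DMSO <0.5%. Preincubated 5 min at 37 °C, started with UDPGA, run 120 min, stopped with cold methanol plus internal standard. 4-MU-G measured by LC-MS/MS MRM. Remaining activity vs blank at 50 µM. […] Ki by model fitting. Type from Lineweaver-Burk/Dixon plots.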

recombinant human UGT1A3 = molecular target: T2, recombinant human UGT1A3 (Homo sapiens, UniProt P35503); assay: Inhibition of recombinant UGT1A3-catalyzed 4-MU glucuronidation; settings: for Ki: UGT1A3
T2 sequence (P35503 29-534): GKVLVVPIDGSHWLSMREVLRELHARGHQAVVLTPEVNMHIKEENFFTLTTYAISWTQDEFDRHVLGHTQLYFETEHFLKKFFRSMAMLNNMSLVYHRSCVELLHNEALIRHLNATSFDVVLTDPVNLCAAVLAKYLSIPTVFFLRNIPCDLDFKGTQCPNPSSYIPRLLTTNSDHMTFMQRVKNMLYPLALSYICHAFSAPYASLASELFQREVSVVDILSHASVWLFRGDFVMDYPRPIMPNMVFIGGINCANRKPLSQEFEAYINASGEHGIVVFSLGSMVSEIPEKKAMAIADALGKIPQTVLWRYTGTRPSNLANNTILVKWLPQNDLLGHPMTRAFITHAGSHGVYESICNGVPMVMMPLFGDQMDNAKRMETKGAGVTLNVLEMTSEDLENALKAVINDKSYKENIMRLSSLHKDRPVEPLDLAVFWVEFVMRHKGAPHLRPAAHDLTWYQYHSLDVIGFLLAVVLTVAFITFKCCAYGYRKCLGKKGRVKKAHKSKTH
Summary of the method: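 Insect-cell-expressed recombinant human UGT1A3 (0.05 mg/ml), 1,200 µM 4-MU, 5 mM UDPGA, 5 mM MgCl2, 50 mM Tris-HCl pH 7.4, DMSO <0.5%. Preincubated 5 min at 37 °C, UDPGA-initiated, run 120 min, quenched with cold methanol plus internal standard. 4-MU-G by LC-MS/MS MRM. Remaining activity vs blank at 50 µM. […] Ki from inhibition-model fits and Lineweaver-Burk/Dixon plots.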

recombinant human UGT1A6 = molecular target: T3, recombinant human UGT1A6 (Homo sapiens, UniProt P19224); assay: Inhibition of recombinant UGT1A6-catalyzed 4-MU glucuronidation; settings: Dixon and Lineweaver-Burk plots
T3 sequence (P19224 27-532): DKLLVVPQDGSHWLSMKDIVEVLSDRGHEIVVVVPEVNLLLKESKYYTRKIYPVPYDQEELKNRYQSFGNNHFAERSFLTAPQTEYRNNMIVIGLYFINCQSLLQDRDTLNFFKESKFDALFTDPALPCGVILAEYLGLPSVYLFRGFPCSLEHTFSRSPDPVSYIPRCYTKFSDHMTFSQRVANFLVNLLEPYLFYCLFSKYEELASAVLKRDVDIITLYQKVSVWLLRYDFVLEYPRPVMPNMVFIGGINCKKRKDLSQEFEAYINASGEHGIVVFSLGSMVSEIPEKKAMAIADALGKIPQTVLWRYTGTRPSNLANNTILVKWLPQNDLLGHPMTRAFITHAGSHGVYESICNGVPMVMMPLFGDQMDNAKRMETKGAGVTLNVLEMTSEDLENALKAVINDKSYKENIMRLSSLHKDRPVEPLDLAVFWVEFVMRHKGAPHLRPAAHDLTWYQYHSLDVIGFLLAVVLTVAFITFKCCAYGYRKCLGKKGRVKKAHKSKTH

recombinant human UGT1A9 = molecular target: T4, recombinant human UGT1A9 (Homo sapiens, UniProt O60656); assay: Inhibition of recombinant UGT1A9-catalyzed 4-MU glucuronidation
T4 sequence (O60656 26-530): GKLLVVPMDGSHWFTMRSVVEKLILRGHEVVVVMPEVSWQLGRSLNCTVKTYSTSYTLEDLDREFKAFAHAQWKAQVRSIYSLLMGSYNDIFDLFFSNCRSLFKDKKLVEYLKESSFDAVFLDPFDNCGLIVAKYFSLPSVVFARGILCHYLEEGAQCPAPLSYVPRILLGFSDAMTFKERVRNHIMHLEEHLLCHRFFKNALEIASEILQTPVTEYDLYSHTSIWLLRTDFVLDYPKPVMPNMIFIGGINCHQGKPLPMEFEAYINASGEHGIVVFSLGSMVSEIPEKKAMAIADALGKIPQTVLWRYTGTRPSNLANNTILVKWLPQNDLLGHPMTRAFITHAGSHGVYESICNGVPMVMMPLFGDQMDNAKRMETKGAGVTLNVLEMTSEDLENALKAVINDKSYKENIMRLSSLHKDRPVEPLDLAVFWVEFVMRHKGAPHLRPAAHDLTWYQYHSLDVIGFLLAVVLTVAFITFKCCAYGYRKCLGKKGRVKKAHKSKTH
Summary of the method: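 UGT1A9 incubations used recombinant human enzyme from baculovirus-insect cells (0.05 mg/ml), 30 µM 4-MU, 5 mM UDPGA, 5 mM MgCl2, 50 mM Tris-HCl pH 7.4, DMSO <0.5%. Preincubated 5 min at 37 °C, UDPGA-started, run 30 min, stopped with cold methanol plus internal standard. 4-MU-G by LC-MS/MS MRM. Remaining activity vs blank at 50 µM. […] Ki and type from model fits and Lineweaver-Burk/Dixon plots.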

IC50 (recombinant human UGT1A1): 7.47 µM | Ki (recombinant human UGT1A1; Inhibitory potential class based on Ki, UGT1A1): 1 to 10 µM | Inhibition type (recombinant human UGT1A1; UGT1A1, Dixon and Lineweaver-Burk plots): non-competitive inhibition | IC50 (recombinant human UGT1A3): 10.6 µM | Ki (recombinant human UGT1A3; Inhibitory potential class based on Ki): 1 to 10 µM | Ki (recombinant human UGT1A3; Ki, second plot of Lineweaver-Burk slopes): 1.6 µM | Inhibition type (recombinant human UGT1A6): non-competitive inhibition | IC50 (recombinant human UGT1A9): 2.81 µM | Ki (recombinant human UGT1A9): 0.51 µM | Inhibition type (recombinant human UGT1A9; UGT1A9, Dixon and Lineweaver-Burk plots): competitive inhibition
SMILES: O=c1c(O)c(-c2ccc(O)c(O)c2)oc2cc(O)cc(O)c12 [Quercetin, 3,3',4',5,7-pentahydroxyflavone]
